# From PubChem
# MT1-MMP act inh – blocks activation of human MT1-MMP. GFP/RFP ratio change, % at 20 µM. HT1080 RFP-PRO-GFP cells, GFP/RFP ratio fluorescence, overnight; percent of plate control window, DMSO zero. hit rate 0.061% among 360,000. AID 651647;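 active means GFP/RFP ratio change of at least 30% with cell ATP level not reduced by more than half and red fluorescence within 50% of control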
#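 Assay system: HT1080 RFP-PRO-GFP cells | Dosing: 20 µM single dose, 1% DMSO | Incubation: Cells overnight before dosing, compound overnight, 37 °C, 5% CO2 | Evaluation: GFP/RFP fluorescence ratio | Control set: DMSO-only wells and HT1080 RFP-L50D-GFP cell wells as references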
# TAG inh – reduces triacylglycerol accumulation in H9c2 cells; hit rate 0.66% among 230,000; inhibition, % at 12.5 µM; AID 651582; Nile Red lipid (TAG) fluorescence; cells loaded with 200 µM oleic acid;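 active means pattern-corrected inhibition of lipid staining of at least 50% with the nuclear-stain viability signal not falling by more than 50%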
# sPLA2-III inh – Blocks human group III sPLA2 activity; QFRET BODIPY PC-A2 liposome hydrolysis, fluorescence; inhibition, % at 12.2 µM; hit rate 0.56% among 370,000; AID 743126; Q9NZ20;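 active means inhibition above mean plus 3 SD of compounds lying within the high and low control bounds, cut at about 19% in these data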
# Target sequence (Q9NZ20 whole entry, looked up): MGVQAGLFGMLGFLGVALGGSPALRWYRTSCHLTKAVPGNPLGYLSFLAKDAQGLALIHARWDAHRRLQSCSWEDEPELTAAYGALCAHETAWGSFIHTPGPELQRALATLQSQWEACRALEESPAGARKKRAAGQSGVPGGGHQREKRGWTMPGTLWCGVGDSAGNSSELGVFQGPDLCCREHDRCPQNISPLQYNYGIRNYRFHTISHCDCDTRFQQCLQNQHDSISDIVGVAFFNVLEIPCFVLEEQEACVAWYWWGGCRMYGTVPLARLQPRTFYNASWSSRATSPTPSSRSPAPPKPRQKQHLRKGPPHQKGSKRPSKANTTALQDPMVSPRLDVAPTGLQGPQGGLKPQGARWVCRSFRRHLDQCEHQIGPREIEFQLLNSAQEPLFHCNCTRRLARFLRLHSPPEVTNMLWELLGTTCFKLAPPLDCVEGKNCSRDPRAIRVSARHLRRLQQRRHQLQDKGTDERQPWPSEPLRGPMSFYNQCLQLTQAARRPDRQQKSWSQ
# Efflux pump mplx – antifungal efflux pump inhibition, Nile Red retention | S. cerevisiae Candida pump triplex | inhibition, % at 10 µM | hit rate 0.44% among 330,000 | AID 485275;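 active means plate passing quality check with inhibition over a set limit, or well fluorescence over plate mean plus 4 SD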;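 further: Nile Red retained in pooled yeast measured as flow cytometry median fluorescence; higher means more Nile Red kept so more efflux inhibition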
# Cmpd fluor yeast – flagged as fluorescent in efflux inhibitor counter-screen; shares compounds with Efflux pump mplx; S. cerevisiae AD/pABC3, compound fluorescence, flow cytometry; fluorescence ratio to DMSO, % at 10 µM; hit rate 4% among 1,700; AID 588517;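 active means fluorescence ratio to DMSO above its plate's cutoff, the plate mean ratio plus 5 SD, cut at about 210% in these data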;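 further: unstained yeast with no Nile Red so the signal is compound autofluorescence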
# Mdr1 pump inh – Candida Mdr1 efflux pump inhibition. shares compounds with Efflux pump mplx. S. cerevisiae AD/CaMDR1, Nile Red efflux, flow cytometry. inhibition, % at 10 µM. hit rate 1% among 1,700. AID 588518; in the data active means inhibition above about 26%;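 further: higher means more Nile Red retained so more efflux inhibition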
# Cdr2 pump inh – Candida Cdr2 efflux pump inhibition. shares compounds with Efflux pump mplx. S. cerevisiae AD/CaCDR2, Nile Red retention, flow cytometry. Nile Red retention ratio vs DMSO, % at 10 µM. hit rate 4% among 1,700. AID 588520; in the data active means Nile Red retention ratio vs DMSO above about 190%;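 further: higher ratio means more blocking of Cdr2 efflux of the dye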
# Cdr1 pump inh – inhibitors of Candida albicans Cdr1 efflux pump | shares compounds with Efflux pump mplx | inhibition, % at 10 µM | S. cerevisiae AD/CaCDR1, Nile Red efflux, flow cytometry | AID 588522 | hit rate 1% among 1,700;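 active means inhibition above the screen-wide mean plus twice its standard deviation, cut at about 32% in these data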
# H9c2 TAG conf – triacylglycerol accumulation inhibition, confirmation; shares compounds with TAG inh; H9c2 lipid accumulation, Nile Red fluorescence; cells loaded with 200 µM oleic acid; inhibition, % at 12.5 µM; hit rate 71% among 990;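 active means mean inhibition across replicates of 40% or more; inactive means mean inhibition below 40%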
# hGIII sPLA2 conf – human GIII-sPLA2 inhibition, confirmation. shares compounds with sPLA2-III inh. recombinant hGIII-sPLA2, BODIPY PC-A2 QFRET fluorescence. inhibition, % at 12.2 µM. hit rate 34% among 2,000. AID 743280;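 active means mean inhibition across triplicates above the hit cutoff set in the earlier primary screen, cut at about 19% in these data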
# 535nm interf – optically interferes with 535nm fluorescence in sPLA2 counter-screen; hit rate 8.5% among 2,000; inhibition, % at 12.2 µM; BODIPY FL product fluorescence interference, QFRET; shares compounds with sPLA2-III inh;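 active means average inhibition above the solvent-only control mean plus 3 SD, cut at about 6% in these data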
# A number is an active result; n = inactive; x = no result given. A selection: hits, their analogues and other compounds. The true share with any hit is near 1.3%.
SMILES,MT1-MMP act inh,TAG inh,sPLA2-III inh,Efflux pump mplx,Cmpd fluor yeast,Mdr1 pump inh,Cdr2 pump inh,Cdr1 pump inh,others
COC(=O)[C@H](Cc1ccccc1)NC(=O)c1cc(COc2c(F)cccc2F)on1,n,x,n,n,n,n,n,n,
Cc1cccc(-c2nc(S(=O)(=O)c3ccc(F)cc3)c(NCCCN3CCOCC3)o2)c1,n,n,n,7.4,n,n,n,n,
O=C(NCc1ccccn1)C1CCN(C2CCN(Cc3cccc(F)c3)CC2)CC1,n,n,n,x,x,x,x,x,
COc1cccc(NC(=S)N2CCN(c3ccccn3)CC2)c1,n,x,n,15.7,n,n,n,n,
COc1c(C)cc(Br)cc1C(=O)Nc1ccccc1N1CCN(C(=O)c2ccccc2)CC1,n,n,n,1.0,n,n,n,n,
CC(=O)C1(C(=O)Nc2cc(C)cc(C)c2)CC(c2ccccn2)=NO1 (configuration not stated),x,x,n,x,x,x,x,x,
COc1cc(C(=O)N2CCN(c3cc(Cl)ccc3Cl)CC2)cc(OC)c1OC,n,54.3,n,0.6,n,n,n,n,H9c2 TAG conf=64.8
O=C(Nc1ccc(NC(=O)c2ccc(Cl)cc2Cl)cc1)c1cccs1,n,x,n,1.3,n,n,n,n,
C=Cc1ccc(Cn2c(C)c(C(=O)NCc3ccccc3C(F)(F)F)sc2=O)cc1,n,n,n,x,x,x,x,x,
COc1ccc(Nc2nnc(Cc3ccccc3)c(=O)[nH]2)c(OC)c1,n,n,n,0.5,n,n,n,n,
CCCCN(C)C(=O)c1ccc(Nc2nc(C(N)CCc3ccccc3)cs2)nc1 (configuration not stated),n,n,n,x,x,x,x,x,
COC(=O)[C@@]12C[C@@H](CC(=O)NCCCCc3ccccc3)C(=O)N(Cc3cccc4ccccc34)C1=CCC(C)(C)C2,n,x,n,x,x,x,x,x,
CCCCN1CC(COCc2ccccc2)Oc2cccc(Oc3ccc(F)cc3OC)c2S1(=O)=O (configuration not stated),x,x,n,x,x,x,x,x,
O=C(c1ccc(Cl)cc1)N1C2C=CC(C2)C1(C(F)(F)F)C(F)(F)F (configuration not stated),n,x,n,15,n,n,n,n,
CCCCSC1=N/C(=C/c2ccsc2)C(=O)N1c1ccccc1,n,x,n,5.8,n,n,n,n,
COc1ccc(-c2cc(C(=O)NCCN3CCOCC3)c3ccccc3n2)c(OC)c1,n,x,n,n,n,n,n,n,
O=C(CSc1nc(N2CCCCC2)nc(N2CCCCC2)n1)N1CCN(c2ccccc2)CC1,n,60.2,n,x,x,x,x,x,H9c2 TAG conf=n
COc1ccccc1-c1nc(C#N)c(N2CCN(C(c3ccccc3)c3ccccc3)CC2)o1,n,n,n,0.5,n,n,n,n,
Cc1ccccc1-n1nc(C(=O)c2cccs2)cc(-c2nc3ccccc3[nH]2)c1=N,n,n,23.2,0.3,n,n,n,n,hGIII sPLA2 conf=n;535nm interf=7.4
O=C(COC(=O)c1c(F)cccc1Cl)NC1CCCCC1,n,n,n,x,x,x,x,x,
CCOc1cccc(/C=N\NC(=O)c2cnccn2)c1O,x,x,n,x,x,x,x,x,
COc1ccc(/C=C(\C#N)C(=O)Nc2cccc3ncccc23)cc1OC,n,n,n,n,n,n,n,n,
O=S(=O)(NC1CCCC1)c1ccc(S(=O)(=O)N2CCN(c3ccccc3)CC2)cc1,n,n,n,2.0,n,n,n,n,
CC(=O)c1ccc(-c2c(CCO)sc3ccccc23)cc1,n,x,n,x,x,x,x,x,
O=C(O)c1ccc(-n2c(O)c(C=C3N=c4ccccc4=N3)sc2=S)cc1,n,n,n,n,x,x,x,x,
SMILES,MT1-MMP act inh,TAG inh,sPLA2-III inh,Efflux pump mplx,Cmpd fluor yeast,Mdr1 pump inh,Cdr2 pump inh,Cdr1 pump inh,others
O=c1nc(N/N=C/C=C/c2ccccc2)cn[nH]1,n,63.9,n,n,x,x,x,x,H9c2 TAG conf=n
CN=C1c2cc3cc(OC)ccc3n2CCN1Cc1ccccc1,n,57.3,n,x,x,x,x,x,H9c2 TAG conf=50.8
O=C(c1ccccc1)c1ccc(Oc2ccc([N+](=O)[O-])cc2[N+](=O)[O-])cc1,n,n,n,x,x,x,x,x,
COc1ccc(OC)c2c1C(=O)C(Cl)=C(Cl)C2=O,n,n,n,1.5,n,n,245.8,n,
O=C(Nc1ccc2c(c1)OCCO2)c1ccccc1,n,x,x,n,x,x,x,x,
COc1cc(/C=C2\SC(=Nc3ccccc3OC)NC2=O)ccc1O,n,x,n,0.6,n,n,n,n,
C[C@]12c3[nH]c4ccccc4c3CCN1C(=O)C(CC(=O)NCC13CC4CC(CC(C4)C1)C3)C[C@@H]2C(=O)N1CCCCC1 (some centres not stated),n,83.0,n,n,x,x,x,x,H9c2 TAG conf=60.5
CCCCNC(=O)C1(C)CCN1C(=O)c1cc(-c2cccs2)oc1C (configuration not stated),n,n,n,x,x,x,x,x,
O=C(COC(=O)c1cc(Cl)ccc1Cl)NCCN1C(=O)CSC1=O,n,x,n,32.0,n,n,n,n,
Cc1cccc(/C=N/n2c(-c3ccco3)n[nH]c2=S)c1,n,n,n,n,x,x,x,x,
COc1ccc(C(=O)c2ccccc2C(=O)c2ccccc2)cc1,n,n,n,x,x,x,x,x,
CSc1ccc(CN(C)CC(=O)Nc2ccc(NC(C)=O)cc2)cc1,n,n,n,n,x,x,x,x,
Cc1cc(C)n(CC(=O)N/N=C/c2cc([N+](=O)[O-])ccc2O)n1,n,x,n,19,n,n,n,n,
COc1cccc(-c2sc3ccc(OC)cc3c2-c2ccc(OCCN(C)C)cc2)c1,n,n,n,187,n,n,228,n,
Cc1ccc(C)c(OCCNc2ncccc2[N+](=O)[O-])c1,n,x,n,n,x,x,x,x,
COc1cccc(Nc2nnc(SCc3cc([N+](=O)[O-])cc4c3OCOC4)s2)c1,n,52.7,n,n,x,x,x,x,H9c2 TAG conf=42.1
CC(C)(C)C(=O)N1CCC2CC1c1cc(-c3ccc4c(c3)OCO4)ccc12 (configuration not stated),n,x,n,x,x,x,x,x,
